# ABHD4 inh – inhibits mouse alpha/beta hydrolase domain 4 | inhibition, % at 8.92 µM | Q8VD66 | AID 720543 | purified mABHD4, FP-Rh probe fluorescence polarization | actives 0.54% (n = 370,000);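 active = inhibition exceeding the mean over every tested compound plus 3 SD, cut at about 30% in these data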;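 note: 0% = plate median of compound wells and 100% = S159A mutant with DMSO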
#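 system = mouse ABHD4 enzyme, wild type | medium = HEPES pH 7.0, NaCl, Pluronic buffer | also added = FP-Rh probe | incubation = Enzyme–compound pre-incubation 45 min, then probe 60 min, both 25 °C | technique = fluorescence polarization, excitation 525 nm, emission 598 nm, BODIPY TMR filters | controls = S159A mutant high control, sample median low control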
# SIAE inh – inhibitors of human sialic acid acetylesterase SIAE; SIAE FP-Rh probe binding, fluorescence polarization; inhibition, % at 9.66 µM; actives 0.69% (n = 370,000); AID 1053197;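 active = inhibition above a cutoff: mean of compounds within the control limits plus 3 SD of those, cut at about 17% in these data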;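 note: 0% = plate median of compound wells and 100% = probe without SIAE protein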
# Target sequence (Q9HAT2 whole entry, looked up): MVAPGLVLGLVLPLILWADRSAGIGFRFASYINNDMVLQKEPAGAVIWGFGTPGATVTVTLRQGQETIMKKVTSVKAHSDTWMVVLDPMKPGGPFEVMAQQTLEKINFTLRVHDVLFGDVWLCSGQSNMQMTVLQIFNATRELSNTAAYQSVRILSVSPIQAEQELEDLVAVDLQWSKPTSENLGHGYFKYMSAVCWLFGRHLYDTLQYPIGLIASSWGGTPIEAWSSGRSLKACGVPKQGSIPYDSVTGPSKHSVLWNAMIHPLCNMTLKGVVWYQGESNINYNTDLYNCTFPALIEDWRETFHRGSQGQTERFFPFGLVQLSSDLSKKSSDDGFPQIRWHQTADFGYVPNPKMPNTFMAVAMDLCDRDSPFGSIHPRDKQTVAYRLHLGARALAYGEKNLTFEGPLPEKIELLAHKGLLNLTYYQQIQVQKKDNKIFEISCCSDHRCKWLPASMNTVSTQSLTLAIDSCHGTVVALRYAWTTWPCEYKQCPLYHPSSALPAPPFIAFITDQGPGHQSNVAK
# TCR CD3 inh – human TCR-CD3 binding inhibition; TAMRA-labeled TCR probe fluorescence, biochemical; inhibition, % at 9.4 µM; actives 0.37% (n = 360,000); in the data active = inhibition above about 19%;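 note: recombinant mutant TCR 2C K166C tagged with TAMRA read by polarization; 0% = receptor in buffer alone and 100% = receptor with positive control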
# HTRA1 inh – blocks human HTRA1 serine peptidase | Q92743 | recombinant HTRA1, FP-rhodamine activity-based probe, fluorescence polarization | inhibition, % at 5.96 µM | actives 0.5% (n = 340,000) | AID 504803; in the data active = inhibition above about 36%;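 note: 0% = enzyme with DMSO and 100% = wells lacking enzyme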
# PRMT1 FP inh – PRMT1 (human) inhibition, primary screen; Q99873; inhibition, % at 2.79 µM; actives 1.3% (n = 370,000); recombinant PRMT1, activity-based probe fluorescence polarization;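 active = inhibition above about 21% made by adding two undisclosed values, limit read from the data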
# PRMT1 inh conf – PRMT1 (human) inhibition, FP confirmation; shares compounds with PRMT1 FP inh; recombinant His-PRMT1, activity-based probe fluorescence polarization; inhibition, % at 2.79 µM; actives 42% (n = 3,300); AID 687036;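 active = mean inhibition across replicates above the hit cutoff derived for the earlier primary screen, cut at about 22% in these data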
# * marks the source's active call; other numbers are inactive results; · = not tested or not shown. Shown are actives, neighbours in structure and some others; about 2.7% of the full set was active somewhere.
SMILES,ABHD4 inh,SIAE inh,TCR CD3 inh,HTRA1 inh,PRMT1 FP inh,PRMT1 inh conf
COc1cc(N(C)C)ccc1[C@]1(O)C(=O)N(C)c2ccc(Br)cc21,7,2,2,·,1,·
CCOc1ccc(C=Nn2c(-c3cccc(OC(C)C)c3)n[nH]c2=S)cc1,-6,1,·,·,29*,10
Cc1ccc(CN(C)C(=O)c2cc(COc3cccc(C(F)(F)F)c3)on2)o1,-4,-6,8,-17,37*,34*
CC1(C)CC(=O)N(CC(=O)N2CCN(c3cccc(Cl)c3Cl)CC2)c2ccccc2S1(=O)=O,-3,3,·,·,4,·
Cc1cc(C)c2nc3sc(=Cc4ccc(-c5ccccc5C(=O)O)o4)c(=O)n3c2c1,15,-4,7,·,6,·
Cc1ccc(C2=NC3(CCCC3)N=C2SCC(=O)Nc2ccc3c(c2)OCCO3)cc1,-5,-2,-7,-16,55*,47*
Cc1cc(C)nc(SCC(=O)c2ccc(O)c(O)c2)n1,23,6,9,13,49*,42*
O=C1CC(N2CCCCCC2)C(=O)N1c1ccc2c(c1)OCO2 (centres undefined),3,0,-2,4,69*,35*
CN1Cc2c(N)cccc2C(c2ccccc2)C1 (centres undefined),9,2,6,1,44*,8
c1ccc(OCc2nnc(-c3ccccc3)o2)cc1,1,11,2,-3,-2,·
C=CCOc1cccc(C2C(C(=O)c3ccc(C)o3)=C(O)C(=O)N2c2nccs2)c1 (centres undefined),8,2,-3,-6,63*,38*
CCCCN(C(=O)c1cc(-c2ccc(F)cc2)nc2ccccc12)c1c(N)n(CCCC)c(=O)[nH]c1=O,3,-4,-5,-19,4,·
S=C(NCCCN1CCOCC1)NCCCN1CCOCC1,4,2,3,1,40*,58*
C=CCc1cccc2cc(C(=O)Nc3cccc(C(=O)O)c3)c(=O)oc12,7,6,6,·,0,·
CC1(c2cccc(Br)c2)NC(=O)N(CC(=O)c2ccc3c(c2)OCO3)C1=O (centres undefined),7,-7,-5,-12,7,·
CCCCN1CC(=O)N2[C@H](c3ccc(Cl)cc3)[C@@H]3C(=O)N(CC)C(=O)[C@@H]3[C@]2(Cc2ccccc2)C1=O,0,-2,0,-11,-3,·
O=C(OCc1ccc(F)cc1)c1ccc2c(c1)-c1ccccc1C2=O,-2,10,3,-1,1,·
O=C1CCCN1CCC1CCN(C2CC(=O)N(c3ccc(Cl)cc3)C2=O)CC1 (centres undefined),3,-4,0,-6,50*,9
O=C(Cc1nnc(NC(=O)c2ccccc2)s1)N/N=C/c1ccc(O)cc1,-3,-10,8,-7,-1,·
Cc1ccc(S(=O)(=O)N2CCC(C(=O)NCCN3CCOCC3)CC2)cc1C,-2,10,-3,3,-1,·
CC(C)(CCC(=S)N1CCOCC1)C1CCCCC1,-3,-5,-2,3,37*,6
CCCOc1ccc(Cc2nn3c(=O)/c(=C/c4ccco4)sc3nc2=O)cc1,6,-1,4,5,33*,7
O=C1Nc2cc(S(=O)(=O)N3CCCC3)ccc2N2CCCC12 (centres undefined),-2,-23,3,-8,1,·
Cc1cc2nc3ccc(=[N+](C)C)cc-3sc2cc1N,·,·,·,28,·,·
CCOC1=C2[C@H]([C@H]3C(=O)N(c4ccccc4)C(=O)[C@H]3C1)[C@@H](C(C)C)N(S(=O)(=O)c1ccc(C)cc1)[C@H]2c1ccccc1,4,-1,2,·,-3,·
SMILES,ABHD4 inh,SIAE inh,TCR CD3 inh,HTRA1 inh,PRMT1 FP inh,PRMT1 inh conf
Cc1cc(C(=O)NNC(=O)c2ccc(S(=O)(=O)N(C)C)cc2)c(C)o1,5,-10,7,2,0,·
COc1ccc(N2CCCC2)c(NC(=O)c2ccc([N+](=O)[O-])o2)c1,11,15,-1,5,39*,3
Cc1ccc(S(=O)(=O)N2CCSC2c2ccco2)cc1 (centres undefined),-5,-3,-1,5,31*,8
Cc1c(Cl)cccc1NC(=O)CSCc1cc(=O)[nH][nH]1,16,3,-4,9,28*,6
CSc1ccc(C(=S)N2CCN(Cc3ccccc3)CC2)cc1,-2,-8,-7,-10,32*,38*
CC(C)n1c(=O)c2ccccc2n1Cc1cn(-c2ccc(Cl)cc2)nn1,0,3,4,·,-5,·
C[n+]1c2n(c3ccccc31)N=C(c1ccc(Br)cc1)CS2,0,3,-2,-8,57*,2
Cc1cc(NC(=O)c2ccc3nc(C)sc3c2)no1,-10,-1,-7,8,31*,-3
CCN1CCc2nc(N)sc2C1,5,-2,3,2,45*,22*
Cc1c(O)nc(SCC(=O)Nc2cccc(C(F)(F)F)c2)n(-c2ccccc2)c1=O,5,3,-7,1,95*,75*
Cc1nnc(SCC2=C(C(=O)O)N3C(=O)C(NC(=O)C(C)n4nc(C(F)(F)F)cc4C)C3SC2)s1 (centres undefined),2,4,2,-1,28*,10
Clc1ccc(OCc2nn3c(C4CCCCC4)nnc3s2)cc1,6,2,1,-18,27*,1
CC(C)(C)c1nc2sc3c(c2c(=O)o1)CCCC3,-2,5,-1,-2,0,·
O=C(Nc1ccc(F)cc1)c1nc(S(=O)(=O)Cc2ccccc2)ncc1Cl,7,3,-3,-25,39*,18
COc1cc2ccccc2cc1C(=O)N1CCN(c2ccccn2)CC1,3,4,6,-10,-3,·
CN(CC(=O)Nc1ccccc1C(F)(F)F)Cc1c(O)ccc2ccccc12,-5,7,-6,0,17,·
CCOC(=O)C1=C(C)Nc2ccc(C)cc2S1,3,9,6,6,42*,14
COc1ccccc1N(CC(O)CN1CCOCC1)S(=O)(=O)c1ccccc1 (centres undefined),3,-6,5,0,0,·
O=C1N2CCCc3cccc(c32)C12Nc1ccccc1S2 (centres undefined),13,6,-5,2,40*,23*
Cc1cccc(CS(=O)(=O)c2ncc(Cl)c(C(=O)Nc3c(C)cccc3C)n2)c1,1,-4,-7,2,25*,12
CCCOc1ccc(NC(=O)CC2C(=O)OCC3CCCCN32)cc1 (centres undefined),3,-2,5,4,36*,3

# Compound activity deposited in PubChem by The Scripps Research Institute Molecular Screening Center.
